Data set [1] addresses cGMP-dependent 3',5'-cyclic phosphodiesterase (Homo sapiens, UniProt O00408). The data set is described as follows: Inhibition of PDE2 (unknown origin) using [3H]cAMP or [3H]cGMP as substrate measured after 30 mins by liquid scintillation counting method.
The target in data set [2] is Phosphodiesterase 1 (Homo sapiens, UniProt P54750+Q01064+Q14123). Briefly: Inhibition of PDE1 (unknown origin) using [3H]cAMP or [3H]cGMP as substrate measured after 30 mins by liquid scintillation counting method. Format: protein assay.
Data set [3] deals with Phosphodiesterase 4 (Homo sapiens, UniProt P27815+Q08499+Q07343+Q08493). The data set is described as follows: Inhibition of PDE4 (unknown origin) using [3H]cAMP or [3H]cGMP as substrate measured after 30 mins by liquid scintillation counting method. The data set is classed as protein assay.
The target of data set [4] is cGMP-specific 3',5'-cyclic phosphodiesterase (Homo sapiens, UniProt O76074). The data set is described as follows: Inhibition of PDE5 (unknown origin) using [3H]cAMP or [3H]cGMP as substrate measured after 30 mins by liquid scintillation counting method.
The target of data set [5] is High affinity cGMP-specific 3',5'-cyclic phosphodiesterase 9A (Homo sapiens, UniProt O76083). The data set is described as follows: Inhibition of PDE9 (unknown origin) using [3H]cAMP or [3H]cGMP as substrate measured after 30 mins by liquid scintillation counting method.
Chain of High affinity cGMP-specific 3',5'-cyclic phosphodiesterase 9A (O76083 whole entry): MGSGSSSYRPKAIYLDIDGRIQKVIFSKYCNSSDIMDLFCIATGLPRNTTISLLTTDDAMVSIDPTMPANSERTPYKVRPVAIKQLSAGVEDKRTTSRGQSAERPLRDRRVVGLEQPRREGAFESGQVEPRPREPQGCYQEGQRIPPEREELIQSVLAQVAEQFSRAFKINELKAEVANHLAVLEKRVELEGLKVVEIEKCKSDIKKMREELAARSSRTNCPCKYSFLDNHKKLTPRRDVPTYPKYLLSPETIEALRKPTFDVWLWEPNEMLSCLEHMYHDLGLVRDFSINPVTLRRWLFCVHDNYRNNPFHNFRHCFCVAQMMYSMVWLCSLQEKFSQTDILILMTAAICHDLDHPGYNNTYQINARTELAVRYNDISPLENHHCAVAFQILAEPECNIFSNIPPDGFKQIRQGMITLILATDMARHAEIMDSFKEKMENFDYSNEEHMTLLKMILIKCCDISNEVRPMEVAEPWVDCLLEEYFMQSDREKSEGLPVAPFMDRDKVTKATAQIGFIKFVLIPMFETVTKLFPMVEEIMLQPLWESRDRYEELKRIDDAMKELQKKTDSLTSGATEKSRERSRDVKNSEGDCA
The target of data set [6] is cAMP and cAMP-inhibited cGMP 3',5'-cyclic phosphodiesterase 10A (Homo sapiens, UniProt Q9Y233). The data set is described as follows: Inhibition of PDE10 (unknown origin) using [3H]cAMP or [3H]cGMP as substrate measured after 30 mins by liquid scintillation counting method.
Chain of cAMP and cAMP-inhibited cGMP 3',5'-cyclic phosphodiesterase 10A (Q9Y233 whole entry): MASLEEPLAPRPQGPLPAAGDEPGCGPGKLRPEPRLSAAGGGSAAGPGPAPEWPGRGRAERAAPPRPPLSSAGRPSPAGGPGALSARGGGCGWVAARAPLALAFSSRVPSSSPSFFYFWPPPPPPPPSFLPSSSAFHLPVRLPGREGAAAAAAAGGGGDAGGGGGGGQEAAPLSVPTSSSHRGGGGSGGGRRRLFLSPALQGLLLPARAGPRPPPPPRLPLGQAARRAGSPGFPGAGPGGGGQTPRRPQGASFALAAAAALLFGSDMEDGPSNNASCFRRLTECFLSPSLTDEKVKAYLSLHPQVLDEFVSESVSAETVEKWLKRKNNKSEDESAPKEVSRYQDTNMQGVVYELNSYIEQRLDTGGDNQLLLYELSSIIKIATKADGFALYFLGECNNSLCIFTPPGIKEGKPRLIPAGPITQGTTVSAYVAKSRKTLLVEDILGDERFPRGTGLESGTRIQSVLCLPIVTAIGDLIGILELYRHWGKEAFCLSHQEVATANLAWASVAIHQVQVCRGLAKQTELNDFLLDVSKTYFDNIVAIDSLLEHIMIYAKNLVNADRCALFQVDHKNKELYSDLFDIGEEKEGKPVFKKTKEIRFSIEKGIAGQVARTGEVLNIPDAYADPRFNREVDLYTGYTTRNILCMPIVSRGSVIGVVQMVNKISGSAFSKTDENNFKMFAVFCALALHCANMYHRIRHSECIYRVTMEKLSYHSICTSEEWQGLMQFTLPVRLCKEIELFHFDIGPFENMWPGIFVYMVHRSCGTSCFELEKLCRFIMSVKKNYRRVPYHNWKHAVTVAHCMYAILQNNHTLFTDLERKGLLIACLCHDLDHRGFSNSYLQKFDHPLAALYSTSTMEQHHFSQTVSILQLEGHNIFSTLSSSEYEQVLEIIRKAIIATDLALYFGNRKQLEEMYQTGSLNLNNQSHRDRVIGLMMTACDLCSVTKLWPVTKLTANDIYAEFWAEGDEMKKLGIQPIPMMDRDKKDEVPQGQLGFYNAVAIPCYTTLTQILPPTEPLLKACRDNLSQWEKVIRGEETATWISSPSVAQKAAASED
The species named for data set [7] is Mus musculus. The data set is described as follows: Inhibition of PDE2 in mouse HT22 cells assessed as suppression of corticosterone-induced decrease in cGMP level at 1 uM after 24 hrs by ELISA. Format: cell-based. Summed up: (§1)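 Corticosterone at 100 μM applied to HT-22 cells for 30 min, followed by compound for 24 h. Intracellular cGMP and cAMP levels measured. Mean ± SEM, n = 6; compared with vehicle-treated corticosterone group.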
(In general: In an ELISA, binding on a coated surface is turned into a signal by an enzyme label.)

The species named for data set [8] is Mus musculus. Briefly: Inhibition of PDE2 in mouse HT22 cells assessed as suppression of corticosterone-induced decrease in cAMP level at 1 uM after 24 hrs by ELISA. The data set is classed as cell-based. An outline of the steps:
as §1
On the technique in general: cAMP levels reflect the balance of adenylyl cyclase and phosphodiesterase activity.

The test system of data set [9] is Mus musculus. The data set is described as follows: Anxiolytic activity in ICR mouse model of chronic stress-induced cognitive impairment assessed as increase in time spent in open arms at 0.5 mg/kg, ip measured for 5 mins test period by elevated plus maze test. Format: functional, organism-based. An outline of the steps: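 Chronically stressed mice given the reference drug at 0.5 mg/kg i.p., then tested in the elevated plus-maze for open-arm measures. Mean ± SEM, n = 6, versus vehicle-treated stressed group.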

Data set [10] relates to Mus musculus. The data set is described as follows: Anxiolytic activity in ICR mouse model of chronic stress-induced cognitive impairment assessed as increase in time spent in open arms at 2 mg/kg, ip measured for 5 mins test period by elevated plus maze test. Format: functional, organism-based.
Data set [11] can be described thus: Toxicity in ICR mouse assessed as effect on locomotory activity at 0.5 to 2 mg/kg, ig administered as single dose via gavage measured for 10 mins. Format: organism-based. To be noted: in vivo, po. Summed up: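 Locomotor activity test in chronically stressed mice; locomotion counts recorded 10 minutes after a single oral treatment. Mean ± SEM, n = 6.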
Data set [12] in a line: Half life in ICR mouse at 2 mg/kg, po by LC-MS/MS analysis. Format: ADME, organism-based. To be noted: in vivo.
Data set [13] can be described thus: Tmax in ICR mouse at 2 mg/kg, po by LC-MS/MS analysis. The data set is classed as ADME, organism-based. To be noted: in vivo.
A short description of data set [14]: Cmax in ICR mouse at 2 mg/kg, po by LC-MS/MS analysis. The data set is classed as ADME, organism-based. Further details: dose 2 mg/kg, route oral. To be noted: in vivo.
Data set [15] is described as follows: AUC (0 to infinity) in ICR mouse at 2 mg/kg, po by LC-MS/MS analysis. The data set is classed as ADME, organism-based. The arrangement: dose 2 mg/kg, time infinity, route oral. To be noted: in vivo.
The nature of data set [16]: Ratio of drug level in ICR mouse brain to plasma at 2 mg/kg, po measured after 0.5 hrs by LC-MS/MS analysis. To be noted: brain and plasma, read-out: BPR. Format: ADME, organism-based. Summed up:
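Oral dose of 2 mg/kg in mice. Brain and plasma drug levels taken at 0.5 h after oral administration, and expressed as brain-to-plasma ratio.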

In general, IC50 refers to the concentration that inhibits the measured activity by half. A high value points to weaker potency in that assay. The term half-life denotes the time needed for the level to fall by half in the phase considered. Read a high half-life as slow decline. For orientation: Tmax means the time at which the peak concentration occurs. Broadly, the Cmax is the peak of the concentration-time curve. Broadly, the AUC(0-inf) is the area under the concentration-time curve extrapolated to infinity.

Each structure is given as a SMILES string. Activity calls are given as the source filed them.

Chain of cGMP-dependent 3',5'-cyclic phosphodiesterase (O00408 whole entry): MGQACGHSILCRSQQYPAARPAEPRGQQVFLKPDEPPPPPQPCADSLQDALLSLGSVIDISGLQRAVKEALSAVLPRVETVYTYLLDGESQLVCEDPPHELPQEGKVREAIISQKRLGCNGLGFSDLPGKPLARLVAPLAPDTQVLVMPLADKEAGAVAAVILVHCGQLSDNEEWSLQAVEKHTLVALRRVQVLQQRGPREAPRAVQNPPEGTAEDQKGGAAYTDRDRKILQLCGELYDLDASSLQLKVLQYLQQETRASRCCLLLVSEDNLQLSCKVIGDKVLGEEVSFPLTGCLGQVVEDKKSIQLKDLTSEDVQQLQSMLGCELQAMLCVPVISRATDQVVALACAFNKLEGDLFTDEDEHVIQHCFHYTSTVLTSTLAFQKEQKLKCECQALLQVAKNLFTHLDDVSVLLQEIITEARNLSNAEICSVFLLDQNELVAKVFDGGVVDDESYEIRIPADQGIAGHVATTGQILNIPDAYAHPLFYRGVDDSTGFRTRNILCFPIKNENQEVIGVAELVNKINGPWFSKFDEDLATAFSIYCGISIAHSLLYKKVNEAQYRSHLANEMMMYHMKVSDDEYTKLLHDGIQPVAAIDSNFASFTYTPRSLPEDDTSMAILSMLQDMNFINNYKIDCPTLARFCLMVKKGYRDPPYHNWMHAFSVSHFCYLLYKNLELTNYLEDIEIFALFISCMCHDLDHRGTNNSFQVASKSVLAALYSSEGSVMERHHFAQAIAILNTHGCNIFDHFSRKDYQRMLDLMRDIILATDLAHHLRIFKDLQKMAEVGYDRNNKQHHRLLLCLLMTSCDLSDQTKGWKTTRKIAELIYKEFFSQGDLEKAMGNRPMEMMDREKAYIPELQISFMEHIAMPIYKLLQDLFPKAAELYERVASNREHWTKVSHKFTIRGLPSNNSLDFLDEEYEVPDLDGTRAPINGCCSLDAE

For `CCCCC(CC)Cn1cnc2c(=O)[nH]c(Cc3ccc(OCc4ccccc4)cc3)nc21` (stereo unspecified), the IC50 in data set [1] was 0.072 µM; in data set [2] it was above 500 µM; in data set [3], above 500 µM; in [4], above 500 µM; in data set [5] it was 13.9 µM; in data set [6], above 500 µM. `COc1ccc(CCn2cnc3c(=O)[nH]c(Cc4ccc(OCc5ccccc5)cc4)nc32)cc1OC` yielded an IC50 in data set [1] above 50 µM. Same read-out and setting: the figure for `CC(CCc1ccccc1)n1cnc2c(=O)[nH]c(Cc3ccccc3)nc21` (stereo unspecified) is 0.31 µM. Turning to `COc1ccc(Cc2nc(O)c3c(C)nc([C@@H](CCCc4ccccc4)[C@@H](C)O)n3n2)cc1OC`, the inhibition result in data set [7] and in data set [8] was “Active” throughout. The result in [9] was inactive. Consider `COc1cccc(CCn2cnc3c(=O)[nH]c(Cc4ccccc4)nc32)c1`, for which, in data set [1], the half-maximal inhibitory concentration (IC50) came to 11 µM. Same read-out and setting: the figure for `CCCCC(CC)Cn1cnc2c(=O)[nH]c(Cc3ccccc3)nc21` (stereo unspecified) is 1.24 µM; for `CCCCCCn1cnc2c(=O)[nH]c(Cc3ccc(OC)cc3)nc21` it is 3.79 µM; for `COc1ccc(CCn2cnc3c(=O)[nH]c(Cc4ccccc4)nc32)cc1OC` it is 40.3 µM. As to `CN1C(=O)CN=C(c2ccccc2)c2cc(Cl)ccc21`, the result in data set [10] was Active. Consider `CC(c1cccc2ccccc12)N1C=NC2C(=O)NC(Cc3ccccc3)=NC21` (stereo unspecified), for which the IC50 in data set [1] is 0.57 µM. The same measure, in the same setting: the figure for `CCCCn1cnc2c(=O)[nH]c(Cc3ccc(OC)cc3)nc21` is 1.94 µM. Still for that read-out and setting: as for `O=c1[nH]c(Cc2ccccc2)nc2c1ncn2CCc1c[nH]c2ccccc12`, the figure is above 50 µM; as for `CCCCCCCCn1cnc2c(=O)[nH]c(Cc3ccc(OCc4ccccc4)cc3)nc21`, 2.63 µM; as for `CCCCCCCCn1cnc2c(=O)[nH]c(Cc3ccccc3)nc21`, 4.28 µM. Same read-out and setting: the figure for `O=c1[nH]c(Cc2ccccc2)nc2c1ncn2CCc1cccs1` is 17 µM. On to `CCCCCCn1cnc2c(=O)[nH]c(Cc3ccccc3)nc21`, for which 5.94 µM corresponded to half-maximal inhibition in data set [1] (IC50). The same measure, in the same setting: as for `O=c1[nH]c(Cc2ccccc2)nc2c1ncn2Cc1ccc2ccccc2c1`, the figure is 3.99 µM; as for `CCCCCCn1cnc2c(=O)[nH]c(Cc3ccc(OCc4ccccc4)cc3)nc21`, 3.91 µM. As for `CCCCC(CC)Cn1cnc2c(=O)[nH]c(Cc3ccc(OC)cc3)nc21` (stereo unspecified), the IC50 was 0.081 µM in data set [1]; above 500 µM in [2]; above 500 µM in [3]; above 500 µM in data set [4]; 32.3 µM in data set [5]; above 500 µM in data set [6]. Also, in data set [11], the Activity result is given as “Non-Toxic”. The compound further gave a half-life in data set [12] of 84 min. Moreover, the time of peak concentration (Tmax) in data set [13] is 31.8 min. In data set [14], this compound came in with a maximum concentration (Cmax) of 0.511 µg/mL. The same compound gave a total exposure AUC(0-inf) in data set [15] of 0.646 µg·h/mL. The Kp at 0.5 h in data set [16] came to 0.56.

For the compound `O=c1[nH]c(Cc2ccccc2)nc2c1ncn2CCc1ccccc1`, in data set [1], the half-inhibitory concentration (IC50) stood at 7.27 µM. As for `CCCCn1cnc2c(=O)[nH]c(Cc3ccc(OCc4ccccc4)cc3)nc21`, half-maximal inhibition in [1] (IC50) was put at 5.46 µM. `CCCCn1cnc2c(=O)[nH]c(Cc3ccccc3)nc21` showed an IC50 in [1] of 4.32 µM.

In the case of `O=c1[nH]c(Cc2ccc(OCc3ccccc3)cc2)nc2c1ncn2CCc1ccccc1`, the 50% inhibitory concentration (IC50) in data set [1] came to 5.8 µM.

For the origin of these results see ChEMBL document CHEMBL4371070, “Design, synthesis of novel purin-6-one derivatives as phosphodiesterase 2 (PDE2) inhibitors: The neuroprotective and anxiolytic-like effects” (Bioorg Med Chem Lett, 2019).
